Values after ≈ are worked out from the molar mass of the structure shown. Active and inactive are the calls of the source. The calls are words filed in the database; no cut-off is given here.
How the values were obtained:
[1] = system: Staphylococcus epidermidis; assay: Bactericidal activity against methicillin-resistant Staphylococcus epidermidis ATCC 35984 planktonic cells assessed as planktonic eradication incubated for 24 hrs followed by incubation for overnight in fresh medium by Calgary biofilm device assay; assay type: functional
Outline: (§1)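 Calgary biofilm device. Biofilms grown 24 h at 37 °C in TSB with 0.5% glucose, then challenged 24 h with twofold compound dilutions. 20 μL of challenge medium transferred into fresh TSB with 0.5% glucose and incubated overnight at 37 °C. MBC is the concentration with no visible turbidity. At least three independent experiments.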

Staphylococcus aureus [2] = assay: Antibacterial activity against methicillin-resistant Staphylococcus aureus BAA-1707 assessed as bacterial growth inhibition incubated for 16 hrs by broth microdilution susceptibility test; assay type: functional
Outline: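 CLSI broth microdilution with 11 twofold dilutions (0.05–50 μM). About 10^5 cells per well from a log-phase culture. DMSO vehicle up to 0.5% v/v. At least three independent experiments.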

J774 = assay: Cytotoxicity against mouse J774 cells assessed as reduction in cell viability […] by Alamar blue assay; assay type: toxicity, cell-based
Enterococcus faecalis [3] = assay: Bactericidal activity against […] Enterococcus faecalis OG1RF ATCC 47077 planktonic cells assessed as planktonic eradication incubated for 24 hrs followed by incubation for overnight in fresh medium by Calgary biofilm device assay; assay type: functional
Outline: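 Calgary biofilm device in BHI. Biofilms grown 24 h at 37 °C and challenged 24 h with twofold compound dilutions. Challenge medium subcultured 1:10 into fresh BHI overnight at 37 °C. MBC is the concentration with no turbidity. At least three independent experiments.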

Staphylococcus aureus [4] = assay: Induction of iron starvation in methicillin-resistant Staphylococcus aureus BAA-1707 biofilms assessed as upregulation of sbnC gene expression at 1 uM incubated for 4 hrs by RT-qPCR analysis; assay type: functional
Outline: (§2)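 MRSA BAA-1707 grown in TSB with 0.5% glucose to OD600 ~0.8–1.0, then biofilms formed 20 h at 37 °C statically in gelatin-coated 24-well plates. Biofilms treated 4 h at 37 °C with compound (1 μM or 1/10 MBEC) or DMSO vehicle. RNA extracted; only RIN ≥7 samples used. One-step SYBR RT-qPCR; ΔCT normalised to ptaA. Three independent experiments.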

Enterococcus faecalis [5] = assay: Antibiofilm activity against Enterococcus faecalis OG1RF ATCC 47077 biofilms assessed as biofilm eradication incubated for 24 hrs followed by incubation for 24 hrs in fresh medium by Calgary biofilm device assay; assay type: functional
Outline: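 Calgary biofilm device. Biofilms grown 24 h at 37 °C in BHI from mid-log culture diluted 1000-fold. Pegs washed and then challenged 24 h with twofold serial dilutions. Pegs moved to fresh BHI for 24 h recovery. MBEC = lowest concentration leaving no turbidity; at least three independent experiments.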

Staphylococcus aureus [6] = assay: Bactericidal activity against methicillin-resistant Staphylococcus aureus BAA-1707 planktonic cells assessed as planktonic eradication incubated for 24 hrs followed by incubation for overnight in fresh medium by Calgary biofilm device assay; assay type: functional; outline: as §1
HepG2 = assay: Cytotoxicity against human HepG2 cells assessed as reduction in cell viability […] by Alamar blue assay; assay type: toxicity, cell-based
[7] = system: Staphylococcus epidermidis; assay: Antibiofilm activity against methicillin-resistant Staphylococcus epidermidis ATCC 35984 biofilms assessed as biofilm eradication incubated for 24 hrs followed by incubation for 24 hrs in fresh medium by Calgary biofilm device assay; assay type: functional
Outline: (§3)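 Calgary biofilm device. Mid-log culture diluted 1000-fold in TSB with 0.5% glucose; biofilms grown on pegs 24 h at 37 °C. Pegs washed and challenged with twofold compound dilutions for 24 h at 37 °C, then moved to fresh medium for 24 h. MBEC is the lowest concentration leaving wells non-turbid. At least three independent experiments.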

[8] = Binding affinity to Fe2+ assessed as compound-Fe2+ complex formation by UV-vis spectroscopy
[9] = system: Mycobacterium tuberculosis; assay: Antibacterial activity against Mycobacterium tuberculosis CDC1551 assessed as bacterial growth inhibition incubated for 5 days by luminescence based analysis; assay type: functional; details: CDC1551, 120 h, time 5 day
Outline: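 Bioluminescent Mtb-lux CDC1551 reporter grown in Middlebrook 7H9 with 0.05% Tween 80, 10% OADC and kanamycin to OD600 0.4–0.8, then diluted to OD600 0.02. Added to twofold drug dilutions (0.003–200 μM). Incubated 5 days at 37 °C, 5% CO2. Luminescence read against 1% DMSO and 10 μM rifampicin controls to give % growth inhibition. MIC taken from a modified Gompertz fit.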

Staphylococcus aureus [10] = assay: Induction of iron starvation in methicillin-resistant Staphylococcus aureus BAA-1707 biofilms assessed as upregulation of sfaA gene expression at 1 uM incubated for 4 hrs by RT-qPCR analysis; assay type: functional; outline: as §2
Staphylococcus aureus [11] = assay: Induction of iron starvation in methicillin-resistant Staphylococcus aureus BAA-1707 biofilms assessed as upregulation of sbnC gene expression at 1/10XMBEC incubated for 4 hrs by RT-qPCR analysis; assay type: functional; outline: as §2
Erythrocyte = assay: Hemolytic activity against human RBC at 200 uM measured after 1 hr; assay type: toxicity, cell-based
Outline: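 2% hRBCs exposed to compound at 200 μM final, added from DMSO stock, for 1 h at 37 °C. Supernatant OD read at 405 nm. Hemolysis normalized between DMSO (0%) and Triton X (100%); three independent experiments.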

Staphylococcus aureus [12] = assay: Induction of iron starvation in methicillin-resistant Staphylococcus aureus BAA-1707 biofilms assessed as upregulation of isdB gene expression at 1 uM incubated for 4 hrs by RT-qPCR analysis; assay type: functional; outline: as §2
[13] = system: Mycobacterium tuberculosis; assay: Antibacterial activity against Mycobacterium tuberculosis H37Ra ATCC 25177 assessed as bacterial growth inhibition incubated for 7 days by absorbance based analysis; assay type: functional; details: H37Ra ATCC 25177, 168 h, time 7 day
Outline: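 H37Ra grown 2 weeks in Middlebrook 7H9, then diluted to OD600 0.01. Compounds added in twofold dilutions, final 0.024–50 μM, with 0.5% DMSO and streptomycin as positive control. Incubated 7 days at 37 °C. MIC is the lowest concentration with no growth, with OD600 recorded. At least three independent experiments.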

Enterococcus faecium [14] = assay: Bactericidal activity against methicillin-resistant vancomycin-resistant Enterococcus faecium ATCC 700221 planktonic cells assessed as planktonic eradication incubated for 24 hrs followed by incubation for overnight in fresh medium by Calgary biofilm device assay; assay type: functional; outline: as §1
Staphylococcus aureus [15] = assay: Induction of iron starvation in methicillin-resistant Staphylococcus aureus BAA-1707 biofilms assessed as upregulation of MW0695 gene expression at 1/10XMBEC incubated for 4 hrs by RT-qPCR analysis; assay type: functional; outline: as §2
Enterococcus faecalis [16] = assay: Antibacterial activity against Enterococcus faecalis OG1RF ATCC 47077 assessed as bacterial growth inhibition incubated for 16 hrs by broth microdilution susceptibility test; assay type: functional
Staphylococcus aureus [17] = assay: Induction of iron starvation in methicillin-resistant Staphylococcus aureus BAA-1707 biofilms assessed as upregulation of isdB gene expression at 1/10XMBEC incubated for 4 hrs by RT-qPCR analysis; assay type: functional; outline: as §2
Staphylococcus aureus [18] = assay: Induction of iron starvation in methicillin-resistant Staphylococcus aureus BAA-1707 biofilms assessed as upregulation of sfaA gene expression at 1/10XMBEC incubated for 4 hrs by RT-qPCR analysis; assay type: functional; outline: as §2
Staphylococcus aureus [19] = assay: Antibiofilm activity against methicillin-resistant Staphylococcus aureus BAA-44 biofilms assessed as biofilm eradication incubated for 24 hrs followed by incubation for 24 hrs in fresh medium by Calgary biofilm device assay; assay type: functional; outline: as §3
HeLa = assay: Cytotoxicity against human HeLa cells assessed as reduction in cell viability incubated for 24 hrs by LDH release assay; assay type: toxicity, cell-based
Outline: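 HeLa cells in DMEM with 10% FBS, treated at 70–80% confluence with 25, 50 and 100 μM for 24 h. LDH in supernatant measured by 30 min reaction at room temperature, then stop solution and absorbance at 490 nm. Controls: 2% Triton X-100 (maximum), medium only, DMSO vehicle. Three independent experiments.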

Staphylococcus aureus [20] = assay: Induction of iron starvation in methicillin-resistant Staphylococcus aureus BAA-1707 biofilms assessed as upregulation of MW0695 gene expression at 1 uM incubated for 4 hrs by RT-qPCR analysis; assay type: functional; outline: as §2
Enterococcus faecium [21] = assay: Antibiofilm activity against methicillin-resistant vancomycin-resistant Enterococcus faecium ATCC 700221 biofilms assessed as biofilm eradication incubated for 24 hrs followed by incubation for 24 hrs in fresh medium by Calgary biofilm device assay; assay type: functional; outline: as §3

Structure (SMILES): Oc1c(Br)c(Cl)c(Br)c2nc3ccccc3nc12
- MBC [1]: 12.5 µM (≈ 4.86 µg/mL)
- MIC (Staphylococcus aureus [2]): 0.15 µM (≈ 0.0583 µg/mL)
- IC50 (J774): > 200 µM
- MBC (Enterococcus faecalis [3]): 75 µM (≈ 29.1 µg/mL)
- Activity (Staphylococcus aureus [4]): Active
- MBEC (Enterococcus faecalis [5]): >200 µM
- MBC (Staphylococcus aureus [6]): 50 µM (≈ 19.4 µg/mL)
- IC50 (HepG2): > 200 µM
- MBEC [7]: 25 µM
- Activity [8]: Active
- MIC [9]: 4.37 µM (≈ 1.7 µg/mL)
- Activity (Staphylococcus aureus [10]): Active
- Activity (Staphylococcus aureus [11]): Active
- Activity (Erythrocyte): <= 1%
- Activity (Staphylococcus aureus [12]): Active
- MIC [13]: 6.25 µM (≈ 2.43 µg/mL)
- MBC (Enterococcus faecium [14]): 4.69 µM (≈ 1.82 µg/mL)
- Activity (Staphylococcus aureus [15]): Active
- MIC (Enterococcus faecalis [16]): 3.13 µM (≈ 1.22 µg/mL)
- Activity (Staphylococcus aureus [17]): Active
- Activity (Staphylococcus aureus [18]): Active
- MBEC (Staphylococcus aureus [19]): 75 µM
- IC50 (HeLa): > 100 µM
- Activity (Staphylococcus aureus [20]): Active
- MBEC (Enterococcus faecium [21]): 2.35 µM
